According to ChEMBL document CHEMBL2062523, “Synthesis and evaluation of the quorum sensing inhibitory effect of substituted triazolyldihydrofuranones” (Bioorg Med Chem, 2012):
In brackets after ≈: the same amount, converted by molar mass. Activity calls are given as the source filed them. No cut-off for these calls is given here.

Key:
Format in all cases: functional
[1] = target: T1, Transcriptional activator protein LuxR (Aliivibrio fischeri) (UniProt P12746); experiment: Antagonist activity at Vibrio fischeri LuxR-mediated quorum sensing expressed in Escherichia coli JB523 assessed as inhibition of C6-HSL-induced GFP expression at 1 mM after 24 hrs by reporter gene assay
T1 sequence (whole entry): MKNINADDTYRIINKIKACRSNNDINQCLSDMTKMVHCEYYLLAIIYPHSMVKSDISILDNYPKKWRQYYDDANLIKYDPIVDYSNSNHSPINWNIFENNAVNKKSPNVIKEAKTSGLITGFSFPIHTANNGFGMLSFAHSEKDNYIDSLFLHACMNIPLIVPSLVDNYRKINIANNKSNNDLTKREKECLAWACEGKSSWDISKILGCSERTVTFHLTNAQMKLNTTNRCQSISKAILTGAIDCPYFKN
Procedure, shortened: (§1)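 JB523 GFP biosensor in LB/0.4% NaCl at OD590 0.1 with tetracycline 100 µg/ml final; compounds co-added with C6-HSL (5 µM). Plates kept 24 h at 30 °C, then GFP read at 485/510 nm. Each compound tested in twelve wells, assay repeated at least three times.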

Escherichia coli = experiment: Antibacterial activity against Escherichia coli JB523 after 20 hrs by broth microdilution assay; details: JB523, 20 h
Procedure, shortened: (§2)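 EUCAST broth microdilution in triplicate, inoculum about 5 × 10^5 CFU/ml. Incubated 20 h at 37 °C, then OD590 read. Compounds from 100 mM DMSO stocks, diluted in water.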

Burkholderia cenocepacia = experiment: Antibacterial activity against Burkholderia cenocepacia LMG16656 after 20 hrs by broth microdilution assay; details: LMG16656, 20 h; procedure, shortened: as §2
Pseudomonas aeruginosa [2] = experiment: Antibacterial activity against Pseudomonas aeruginosa PAO1 after 20 hrs by broth microdilution assay; details: PAO1, 20 h; procedure, shortened: as §2
Pseudomonas aeruginosa [3] = experiment: Antibacterial activity against Pseudomonas aeruginosa QSIS2 after 20 hrs by broth microdilution assay; details: QSIS2, 20 h; procedure, shortened: as §2
[4] = target: T1, Transcriptional activator protein LuxR (Aliivibrio fischeri); experiment: Antagonist activity at Vibrio fischeri LuxR-mediated quorum sensing expressed in Escherichia coli JB523 assessed as inhibition of C6-HSL-induced GFP expression after 24 hrs by reporter gene assay; procedure, shortened: as §1
[5] = target: T1, Transcriptional activator protein LuxR (Aliivibrio fischeri); experiment: Antagonist activity at Vibrio fischeri LuxR-mediated quorum sensing expressed in Escherichia coli JB523 assessed as inhibition of C6-HSL-induced GFP expression at 0.1 mM after 24 hrs by reporter gene assay; procedure, shortened: as §1
[6] = target: T1, Transcriptional activator protein LuxR (Aliivibrio fischeri); experiment: Antagonist activity at Vibrio fischeri LuxR expressed in Escherichia coli JB523 assessed as inhibition of C6-HSL-induced GFP expression at 0.5 mM after 24 hrs by reporter gene assay; procedure, shortened: as §1
Pseudomonas aeruginosa [7] = experiment: Antagonist activity at Pseudomonas aeruginosa QSIS2 LasR-mediated quorum sensing co-expressing SacB1 assessed as inhibition of 3-oxo-C12-HSL-induced luminescence at 0.1 mM after 24 hrs by reporter gene assay
Pseudomonas aeruginosa [8] = experiment: Antagonist activity at Pseudomonas aeruginosa QSIS2 LasR-mediated quorum sensing co-expressing SacB1 assessed as inhibition of 3-oxo-C12-HSL-induced luminescence at 0.25 mM […] by reporter gene assay
Pseudomonas aeruginosa [9] = experiment: Antagonist activity at Pseudomonas aeruginosa QSIS2 LasR-mediated quorum sensing co-expressing SacB1 assessed as inhibition of 3-oxo-C12-HSL-induced luminescence at 0.5 mM after 24 hrs by reporter gene assay
[10] = target: T1, Transcriptional activator protein LuxR (Aliivibrio fischeri); experiment: Agonist activity at Vibrio fischeri LuxR-mediated quorum sensing expressed in Escherichia coli JB523 assessed as GFP expression at 0.1 mM after 24 hrs by reporter gene assay
Procedure, shortened: (§3)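 E. coli JB523 (pJBA130, luxR-PluxI–GFP) overnight culture diluted to OD590 0.1 in LB with 0.4% NaCl, tetracycline 100 µg/ml final. Compounds 100–1000 µM added without signal; C6-HSL (5 µM) as positive control, water as negative. 24 h at 30 °C; GFP fluorescence ex 485/em 510 nm. Twelve wells per compound, ≥3 repeats.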

[11] = target: T1, Transcriptional activator protein LuxR (Aliivibrio fischeri); experiment: Agonist activity at Vibrio fischeri LuxR-mediated quorum sensing expressed in Escherichia coli JB523 assessed as GFP expression at 0.25 mM after 24 hrs by reporter gene assay; procedure, shortened: as §3
[12] = target: T1, Transcriptional activator protein LuxR (Aliivibrio fischeri); experiment: Agonist activity at Vibrio fischeri LuxR-mediated quorum sensing expressed in Escherichia coli JB523 assessed as GFP expression at 0.5 mM after 24 hrs by reporter gene assay; procedure, shortened: as §3
Pseudomonas aeruginosa [13] = experiment: Agonist activity at Pseudomonas aeruginosa QSIS2 LasR-mediated quorum sensing co-expressing SacB1 assessed as luminescence at 0.1 mM after 24 hrs by reporter gene assay
Pseudomonas aeruginosa [14] = experiment: Agonist activity at Pseudomonas aeruginosa QSIS2 LasR-mediated quorum sensing co-expressing SacB1 assessed as luminescence at 0.25 mM after 24 hrs by reporter gene assay
Pseudomonas aeruginosa [15] = experiment: Agonist activity at Pseudomonas aeruginosa QSIS2 LasR-mediated quorum sensing co-expressing SacB1 assessed as luminescence at 0.5 mM after 24 hrs by reporter gene assay
Pseudomonas aeruginosa [16] = experiment: Agonist activity at Pseudomonas aeruginosa QSIS2 LasR-mediated quorum sensing co-expressing SacB1 assessed as luminescence after 24 hrs by reporter gene assay
Pseudomonas aeruginosa [17] = experiment: Antagonist activity at Pseudomonas aeruginosa QSIS2 LasR-mediated quorum sensing co-expressing SacB1 assessed as inhibition of 3-oxo-C12-HSL-induced luminescence at 1 mM […] by reporter gene assay
[18] = target: T1, Transcriptional activator protein LuxR (Aliivibrio fischeri); experiment: Agonist activity at Vibrio fischeri LuxR-mediated quorum sensing expressed in Escherichia coli JB523 assessed as GFP expression at 1 mM after 24 hrs by reporter gene assay; procedure, shortened: as §3
Pseudomonas aeruginosa [19] = experiment: Agonist activity at Pseudomonas aeruginosa QSIS2 LasR-mediated quorum sensing coexpressing SacB1 assessed as […] by reporter gene assay

Row | Compound | inhibition [1] [%] | MIC (Escherichia coli) [mM] | MIC (Burkholderia cenocepacia) [mM] | MIC (Pseudomonas aeruginosa [2]) [mM] | MIC (Pseudomonas aeruginosa [3]) [mM] | inhibition [4] | inhibition [5] | inhibition [6] [%] | Activity [10] | Activity [11] | Activity [12] | Activity [18] | inhibition (Pseudomonas aeruginosa [7]) | inhibition (Pseudomonas aeruginosa [8]) | inhibition (Pseudomonas aeruginosa [9]) | Activity (Pseudomonas aeruginosa [13]) | Activity (Pseudomonas aeruginosa [14]) | Activity (Pseudomonas aeruginosa [15]) | inhibition (Pseudomonas aeruginosa [17]) | Activity (Pseudomonas aeruginosa [19]) | also measured
1 | O=C1OCCC1n1cc(-c2ccccc2)nn1 (stereo not drawn) | 26.9 | 10 (≈ 2290 µg/mL) | 5 (≈ 1150 µg/mL) | 5 (≈ 1150 µg/mL) | 5 (≈ 1150 µg/mL) | Dose-dependent effect | inactive | 24.5 | inactive | inactive | inactive | 12.8% | inactive | inactive | inactive | inactive | inactive | 14.4% | inactive | 22.2% | Activity (Pseudomonas aeruginosa [16]): Dose-dependent effect
2 | CCCCCCCc1cn(C2CCOC2=O)nn1 (stereo not drawn) | 39 | 5 (≈ 1260 µg/mL) | 5 (≈ 1260 µg/mL) | 5 (≈ 1260 µg/mL) | 5 (≈ 1260 µg/mL) | Dose-dependent effect | 13.7% | 34.6 | inactive | 8% | 12.2% | 17.6% | inactive | inactive | inactive | inactive | inactive | inactive | inactive | inactive | 
3 | CCCCc1cn(C2CCOC2=O)nn1 (stereo not drawn) | 27.9 | 5 (≈ 1050 µg/mL) | 5 (≈ 1050 µg/mL) | 5 (≈ 1050 µg/mL) | 5 (≈ 1050 µg/mL) | Dose-dependent effect | 12.7% | 22.5 | inactive | inactive | 11.6% | 17.3% | inactive | inactive | inactive | inactive | inactive | inactive | inactive | inactive | 
4 | CCCCCc1cn(C2CCOC2=O)nn1 (stereo not drawn) | 35.1 | 5 (≈ 1120 µg/mL) | 5 (≈ 1120 µg/mL) | 5 (≈ 1120 µg/mL) | 5 (≈ 1120 µg/mL) | Dose-dependent effect | 9% | 27.5 | inactive | 5.7% | 16.3% | 25.9% | inactive | inactive | inactive | inactive | inactive | inactive | inactive | inactive | 

Continued, in another order:

Row | inhibition [1] [%] | MIC (Escherichia coli) [mM] | MIC (Burkholderia cenocepacia) [mM] | MIC (Pseudomonas aeruginosa [2]) [mM] | MIC (Pseudomonas aeruginosa [3]) [mM] | inhibition [4] | inhibition [5] | inhibition [6] [%] | Activity [10] | Activity [11] | Activity [12] | Activity [18] | Compound | inhibition (Pseudomonas aeruginosa [7]) | inhibition (Pseudomonas aeruginosa [8]) | inhibition (Pseudomonas aeruginosa [9]) | Activity (Pseudomonas aeruginosa [13]) | Activity (Pseudomonas aeruginosa [14]) | Activity (Pseudomonas aeruginosa [15]) | inhibition (Pseudomonas aeruginosa [17]) | Activity (Pseudomonas aeruginosa [19]) | also measured
5 | 31.9 | 2.5 (≈ 734 µg/mL) | 2.5 (≈ 734 µg/mL) | 2.5 (≈ 734 µg/mL) | 2.5 (≈ 734 µg/mL) | Dose-dependent effect | 12.4% | 28 | inactive | inactive | inactive | inactive | CCCCCCCCCCc1cn(C2CCOC2=O)nn1 (stereo not drawn) | 7% | 8.1% | 15% | 32.1% | 31.4% | 38% | 21.9% | 57.2% | Activity (Pseudomonas aeruginosa [16]): Dose-dependent effect
6 | 34.3 | 5 (≈ 1190 µg/mL) | 5 (≈ 1190 µg/mL) | 5 (≈ 1190 µg/mL) | 5 (≈ 1190 µg/mL) | Dose-dependent effect | 11.6% | 23.2 | inactive | 10% | 17.5% | 32.7% | CCCCCCc1cn(C2CCOC2=O)nn1 (stereo not drawn) | inactive | inactive | inactive | inactive | inactive | inactive | inactive | inactive | 
7 | 34.4 | 5 (≈ 1220 µg/mL) | 5 (≈ 1220 µg/mL) | 5 (≈ 1220 µg/mL) | 5 (≈ 1220 µg/mL) | Dose-dependent effect | 6.3% | 29.6 | inactive | inactive | inactive | inactive | O=C1OCCC1n1cc(Cc2ccccc2)nn1 (stereo not drawn) | inactive | inactive | inactive | 19.1% | 31.1% | 39.7% | 49.9% | 67.5% | Activity (Pseudomonas aeruginosa [16]): Dose-dependent effect
